Only some compounds are listed: those with a hit (about 4.8% of all), similar ones and a draw of the others.
697 NFkB inh: lowers PMA/ionomycin-induced NF-kB signal in 697 B cells | actives 0.33% (n = 330,000) | 697 B-cell NF-kB luciferase reporter, 16 h | inhibition, % at 4 µM; in the data active = inhibition above about 35%
HSF1 inhib: HSF1 inhibition; NIH3T3-HGL HSE-luciferase, MG132-induced, luminescence 8 h; hits give low values; activity change, negative = inhibition, % at 7.5 µM (by protocol); actives 0.77% (n = 300,000); AID 2098;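 active = more than half of replicate wells show activity change below -50%, luminescence cut by over half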;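 also: luciferase reports HSF-1 transcriptional activity via heat shock element; 0% = median of DMSO wells and -100% = zero luminescence signal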
Jurkat NFkB inh: lowers PMA/ionomycin-induced NF-kB signal in Jurkat cells; inhibition, % at 4 µM; actives 0.53% (n = 330,000); PMA/ionomycin-induced NF-kB luciferase reporter, luminescence; AID 435003; in the data active = inhibition above about 50%
GPR7 antagonist: antagonists of human GPR7 (neuropeptides B/W receptor 1); inhibition, % at 4.4 µM; actives 1.1% (n = 290,000); P48145; GPR7-expressing cells, fluorescence antagonist assay; in the data active = inhibition above about 16%, passing the limit was not always enough;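 also: cells stimulated with the agonist NPW; 0% = agonist with vehicle and 100% = vehicle without agonist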
Target sequence (P48145 whole entry, looked up): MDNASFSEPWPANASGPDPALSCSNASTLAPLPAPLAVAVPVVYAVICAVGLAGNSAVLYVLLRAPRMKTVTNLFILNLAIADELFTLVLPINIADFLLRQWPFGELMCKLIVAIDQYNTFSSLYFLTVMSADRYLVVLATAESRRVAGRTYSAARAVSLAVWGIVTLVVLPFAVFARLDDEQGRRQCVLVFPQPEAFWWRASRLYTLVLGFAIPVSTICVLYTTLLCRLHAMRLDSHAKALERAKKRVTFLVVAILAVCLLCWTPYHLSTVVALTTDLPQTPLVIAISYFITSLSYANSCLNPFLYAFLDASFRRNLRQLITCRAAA
HSF1 activator: increases HSF-1 driven luciferase reporter signal | NIH3T3-HGL HSF-1 luciferase reporter, MG132, 8 h; 100% = twice DMSO control signal | activation, % at 9 µM | actives 1.7% (n = 300,000) | AID 504408;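 active = mean replicate activation of at least 50% with a set share of replicates each reaching 50%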;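 also: 0% = median of the neutral control wells and 100% = twice that signal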
T cruzi inh: blocks replication of Trypanosoma cruzi | T. cruzi beta-gal in NIH3T3, luminescence, 90 h | inhibition, % (concentration not given with the values) | actives 1.4% (n = 300,000) | AID 1885;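 active = mean inhibition across valid replicates above about 55%, limit read from the data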;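 also: signal also drops with host cell toxicity which is not excluded here; 0% = plate median of DMSO wells and 100% = zero luminescence signal; higher percent means less beta-gal luminescence so fewer parasites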
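System: mouse NIH/3T3 fibroblasts infected with β-gal-expressing T. cruzi Tulahuen C4 / Input: NIH/3T3 cells, 5,000 per well / Buffer or medium: Low-serum DMEM with 2% FBS / Probe or stimulus: 5000 reporter trypomastigotes per well / Schedule: ≥90 h infection period, 3 h prior cell attachment / Measured by: GalScreen luminescence, 60 min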
GPR7 antag conf: confirmation of human GPR7 antagonists. shares compounds with GPR7 antagonist. GPR7-expressing cells, calcium fluorescence antagonist mode. inhibition, % at 4.4 µM. actives 52% (n = 2,400). AID 1952; in the data active = inhibition above about 24%;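 also: stimulated with the GPR7 agonist NPW; 0% = agonist plus vehicle and 100% = vehicle alone without agonist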
MCHR1 antag: antagonizes human MCHR1, a GPR7 antagonist counter-screen | actives 62% (n = 2,400) | inhibition, % at 4.4 µM | MCHR1-expressing cells, fluorescence antagonist assay | shares compounds with GPR7 antagonist; in the data active = inhibition above about 22%;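 also: 0% = vehicle with agonist and 100% = vehicle without agonist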
* marks the source's active call; other numbers are inactive results; . = no result given; ! = not confirmed by another sample.

SMILES	697 NFkB inh	HSF1 inhib	Jurkat NFkB inh	GPR7 antagonist	HSF1 activator	T cruzi inh	GPR7 antag conf	MCHR1 antag
O=C(c1csc2c1CCCC2)N1CCN(c2ccccc2)CC1	-0.7	0.2	0.1	34.6*	-0.6	-10.4	23.5	12.4
CCCOc1ccc(C(=O)NNC(=S)NC(=O)c2cccs2)cc1	-13.8	-55.0*	-3.8	51.8*	-61.7	21.4	41.8*	36.8*
CC(=O)Oc1ccc2c(c1)Oc1cc(OC(C)=O)ccc1C21OC(=O)c2ccccc21	29.5	.	1.0	105.0*	.	.	102.7*	109.3*
O=C(Cc1ccc([N+](=O)[O-])cc1)OCc1ccc([N+](=O)[O-])cc1	-5.0	6.3	-3.8	43.8*	15.0	-8.3	29.0*	63.6*
Cc1cc(Cl)ccc1OCC(=O)N1CCCN(C(=O)COc2ccc(Cl)cc2C)CC1	7.9	.	9.3	26.9*	.	-6.9	12.5	20.0
O=C(NCC1CCCO1)C1CCCN(S(=O)(=O)c2cccc(C(F)(F)F)c2)C1 (stereo not drawn)	-25.7	-1.3	-33.1	24.0*	7.5	0.6	-6.1	0.0
Cc1ccc(NC(=O)c2cc(S(=O)(=O)NCCc3ccccc3)ccc2F)cc1Cl	4.7	9.2	-1.1	-10.3	10.5	30.9	.	.
COCCN(C(=O)c1sc2ccccc2c1Cl)c1c(N)n(CC(C)C)c(=O)[nH]c1=O	3.9	.	1.8	.	.	.	.	.
COc1ccc(CN(C)C2CCN(C)CC2)cc1OC	4.7	0.7	-27.2	-7.7	28.1	4.9	.	.
CN1CCN(c2ccc(Cl)cc2NC(=O)c2cccc(S(=O)(=O)N(C)C)c2)CC1	6.0	1.8	-27.7	24.4*	6.0	23.3	16.2	13.1
CN(C)CCCN(C(=O)C1=COCCO1)c1nc2ccc(Br)cc2s1	5.6	-13.9	2.6	35.6*	-5.0	34.5	55.2*	64.3*
Cc1cccc2c1cnn2C(=O)Nc1ccccc1Br	-23.1	9.7	-23.5	-2.6	19.8	-16.1	.	.
CC(Oc1ccc(Cl)cc1Cl)C(=O)N/N=C1\CCCc2ccccc21 (stereo not drawn)	29.2	-13.9	6.4	-8.0	-7.1	18.9	.	.
CCN(C(=O)COC(=O)CCCOc1ccccc1)c1c(N)n(Cc2ccccc2)c(=O)[nH]c1=O	-7.0	.	-13.5	.	.	.	.	.
CCN(CC)c1ccc(/C=N/NC(=O)c2cccc(N3CCCC3=O)c2)cc1	3.9	-3.2	-17.0	-3.0	7.1	4.6	.	.
CN(C)CCCN(C(=O)CCc1ccccc1)c1nc2ccc(Cl)cc2s1	15.1	-1.5	13.5	22.7*	-9.0	50.7	73.4*	85.0*
CN(CCC#N)c1ccc(/C=C(\C#N)c2ccccn2)cc1	-17.6	1.4	-28.7	7.0	31.3	-7.5	.	.
O=C(Cn1c(C(F)(F)F)nc2ccccc21)Nc1ccccc1N1CCOCC1	21.2	10.4	0.6	1.5	9.3	0.2	.	.
O=S(=O)(c1ccc(Cl)cc1)N(Cc1ccccn1)Cc1ccccn1	0.6	-11.6	-0.9	36.0*	3.8	-12.1	-2.9	-2.3
CCOc1cc(/C=C2\NC(=O)NC2=O)ccc1OC(C)C(=O)O (stereo not drawn)	-7.1	-4.2	-5.0	32.4*	-15.2	-6.4	-15.7	-8.1
CN1CCC(Oc2ccccc2Sc2ccc(C(F)(F)F)cc2)CC1	-22.0	0.0	-13.5	27.0*	-4.1	37.3	30.4*	64.3*
COc1cccc(CN2CCN(Cc3cc4ccccc4[nH]3)CC2CCO)c1 (stereo not drawn)	21.1	-3.9	8.1	67.4*	-4.1	43.9	78.6*	80.9*
COc1ccccc1NS(=O)(=O)c1cc(NC(=O)c2ccc3c(c2)OCCO3)ccc1C	-14.6	1.6	3.3	27.2*	17.2	7.2	1.6	63.3*
N=c1c2c(-c3ccccc3)c(-c3ccccc3)n(Cc3ccco3)c2ncn1Cc1ccccc1	-1.0	-3.1	24.8	23.9*	15.1	47.4	57.6*	92.4*
COc1cccc2sc(N(CCCN(C)C)C(=O)c3ccc(S(=O)(=O)N4CCCc5ccccc54)cc3)nc12	-23.7	-5.8	29.4	34.9*	9.4	16.8	50.2*	41.5*
SMILES	697 NFkB inh	HSF1 inhib	Jurkat NFkB inh	GPR7 antagonist	HSF1 activator	T cruzi inh	GPR7 antag conf	MCHR1 antag
CC(C)C(=O)Nc1ccc(NC(=O)CCc2ccccc2)cn1	7.4	-6.9	7.5	23.3*	-13.0	-1.1	4.6	1.6
CSCCC(NS(=O)(=O)c1ccc2c(c1)oc(=O)n2C)C(=O)NCc1ccc(C)cc1 (stereo not drawn)	1.6	2.6	-4.3	-7.1	11.4	2.0	.	.
O=C(O)C1CC(c2ccccc2)=Nc2ccccc2S1 (stereo not drawn)	-22.0	1.5	-20.0	-8.2	3.4	-3.7	.	.
COc1ccc(SC[C@H](CC(C)C)N2CCN(CCc3ccccc3)CCC2=O)cc1	-3.6	3.4	-16.5	.	-16.2	22.9	.	.
Cc1ccc2c(c1)c1c(n2CC(O)CNC2CCCC2)CCCC1 (stereo not drawn)	7.7	-0.8	8.2	22.9*	18.2	22.0	53.4*	41.2*
CCCOc1ccc(C(=O)NNC(=S)NC(=O)c2ccccc2)cc1	12.4	1.0	-15.4	41.8*	5.5	18.8	59.7*	62.2*
NC(=O)c1ccsc1NC(=O)COC(=O)Cc1cccc2ccccc12	-26.0	-3.8	8.0	28.3*	-1.0	-24.3	54.3*	78.1*
CC(=O)c1ccc(C(=O)Nc2ccc3c(c2)C(=O)NC3=O)cc1	9.0	0.5	-2.6	22.2*	20.4	-8.2	-11.2	5.8
CN(C(=O)COC(=O)c1cc(S(=O)(=O)N2CCOCC2)c(Cl)cc1Cl)C1CCS(=O)(=O)C1 (stereo not drawn)	-7.4	-3.3	-16.4	25.7*	-9.6	-14.7	-7.4	8.9
O=C(COc1ccc(Br)cc1)Nc1ccc2c(c1)C(=O)NC2=O	10.1	.	6.1	8.5	.	-13.9	.	.
Cc1ccsc1C(=O)NNC(=O)C1CCCCC1C(=O)O (stereo not drawn)	-60.8	15.9	-19.4	22.8*	14.0	8.0	-7.2	7.3
Nc1cccc(C(=O)OCC(=O)Nc2cccc3c2C(=O)c2ccccc2C3=O)c1	23.5	-9.6	-12.0	-8.2	-1.3	-2.9	.	.
CCCCCCCC(=O)N/N=C(\C)c1ccc(O)cc1O	-16.5	-0.8	30.2	6.1	7.6	-17.2	.	.
COc1ccc(NS(=O)(=O)c2ccc(NC(=O)CCNS(=O)(=O)c3ccc(C)cc3)cc2)cc1	-6.7	-3.0	7.2	26.6*	-0.9	-10.2	60.7*	50.2*
Cc1ccc(N2C(=O)C(Cl)=C(N3CCCCCC3)C2=O)c(C)c1	-14.2	-11.9	-5.6	-10.5	-11.2	23.0	.	.
